Assay results gathered from unrelated publications.
Target: Serine/threonine-protein kinase WNK2 (WNK2, Homo sapiens, UniProt Q9Y3S1)

COc1ncc2cc3ccccc3nc2c1C#N  remaining binding (cell-free assay, competition with immobilised ligand; 5 µM): 100%
N[C@@H]1CCN(c2nccc(-c3cnn4ncccc34)n2)C1  remaining binding (binding; 1 µM): 95%
C[C@@H](c1ccc(-n2cnc3c(N)ncnc32)cc1)N1CCc2nn(C)c(Cc3ccccc3)c2C1=O  remaining binding (binding, competition with immobilised ligand; 0.1 µM): 65%
Nc1ncc2c(n1)-c1c([nH]c3ccc(C#CC4CC4)cc13)CCCC2  remaining binding (binding, competition with immobilised ligand; 1 µM): 100%
c1cnn2ncc(-c3ccnc(N4CCC45COC5)n3)c2c1  remaining binding (binding; 1 µM): 78%
O=C(NCCCN1CCOCC1)c1ccc(Nc2ncc(Cl)c(-c3ccc(Cl)s3)n2)cc1  remaining binding (binding, competition with immobilised ligand; 1 µM): 92%
COc1ccc2c(c1)O[C@@H](c1ccc(OC)c(OC)c1)C[C@H]2NC(=O)C1(c2ccc3c(c2)OC(F)(F)O3)CC1  remaining binding (cell-free assay, competition with immobilised ligand; 1 µM): 84%
O=C(NCCCN1CCOCC1)c1ccc(Nc2nccc(-c3cc4ccccc4s3)n2)cc1  remaining binding (binding, competition with immobilised ligand; 1 µM): 60%
CNC(=O)Nc1ccc2c(c1)CC[C@@]21OC(=O)N(CC(=O)N(Cc2ccc(F)cc2)[C@@H](C)C(F)(F)F)C1=O  remaining binding (cell-free assay, competition with immobilised ligand; 1 µM): 100%
CN(C)c1nccc(-c2cnn3ncccc23)n1  remaining binding (binding; 1 µM): 37%
O=C(Nc1c[nH]nc1C(=O)NC1CCNCC1)c1cc(F)cc(F)c1  remaining binding (binding, competition with immobilised ligand; 1 µM): 100%
C=CC(=O)N1CCC(C(=O)NCC(=O)N2CCN(c3nc(-c4cnc(N)nc4C(F)F)nc(N4CCOCC4)n3)CC2)CC1  remaining binding (binding, competition with immobilised ligand; 1 µM): 92%
CC1CCCN1c1nccc(-c2cnn3ncccc23)n1 (stereo not drawn)  remaining binding (binding; 1 µM): 100%
CC(C)(O)c1cncc(-c2nc3ccc(F)cc3n2C2CC2)c1  remaining binding (cell-free assay, competition with immobilised ligand; 1 µM): 100%
O=C(c1ccc(Nc2ncc(Cl)c(-c3ccc(Cl)s3)n2)cc1)N1CCC(N2CCCC2)CC1  remaining binding (binding, competition with immobilised ligand; 1 µM): 88%
CC1=C(C#N)[C@@H](c2ccc3[nH]nc(C)c3c2)C(C#N)=C(c2ccc(Cl)cc2)N1  remaining binding (cell-free assay, competition with immobilised ligand; 1 µM): 100%
CN(C)c1ncc(F)c(-c2cnn3ncccc23)n1  remaining binding (binding; 1 µM): 82%
CNCc1ccccc1-c1csc([C@H](C)Nc2nc(C)nc3cc(OC)c(OC)cc23)c1  remaining binding (cell-free assay, competition with immobilised ligand; 1 µM): 99%
CNC(=O)[C@@H]1CC[C@@H](n2c(-c3ccc4cnccc4c3)nc3ccc(C(=O)NCc4cccc(C(N)=O)c4)cc32)C1  remaining binding (binding, competition with immobilised ligand; 1 µM): 100%
C[C@@H]1CCN(c2nccc(-c3cnn4ncccc34)n2)C1  remaining binding (binding; 1 µM): 100%
CCc1ccccc1C(=O)Nc1n[nH]c2c(C)c(F)c(C3C(C#N)=C(C)N(C)C(C)=C3C#N)cc12  remaining binding (cell-free assay, competition with immobilised ligand; 1 µM): 100%
